According to ChEMBL document CHEMBL4334468, “Exploring Mitochondria-Mediated Intrinsic Apoptosis by New Phytochemical Entities: An Explicit Observation of Cytochrome c Dynamics on Lung and Melanoma Cancer Cells” (J Med Chem, 2019):

What was measured:
WI-38 [1] = assay: Cytotoxicity in human WI38 cells assessed as reduction in cell viability incubated for 48 hrs by MTT assay; assay type: cell-based
Summary of the method: (§1)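 MTT viability assay on A375 melanoma, A549 lung adenocarcinoma and WI-38 normal lung fibroblast cells after 24 and 48 h treatment. IC50 values are in µM, expressed as mean ± SD.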

WI-38 [2] = assay: Cytotoxicity in human WI38 cells assessed as reduction in cell viability incubated for 24 hrs by MTT assay; assay type: cell-based; conditions: wi-38; summary of the method: as §1
A-375 [3] = assay: Cytotoxicity in human A375 cells assessed as reduction in cell viability incubated for 48 hrs by MTT assay; assay type: functional, cell-based; summary of the method: as §1
A549 [4] = assay: Cytotoxicity in human A549 cells assessed as reduction in cell viability incubated for 24 hrs by MTT assay; assay type: functional, cell-based; summary of the method: as §1
A549 [5] = assay: Cytotoxicity in human A549 cells assessed as reduction in cell viability incubated for 48 hrs by MTT assay; assay type: functional, cell-based; summary of the method: as §1
A-375 [6] = assay: Cytotoxicity in human A375 cells assessed as reduction in cell viability incubated for 24 hrs by MTT assay; assay type: functional, cell-based; summary of the method: as §1
[7] = Homo sapiens, A-375, 48 h, read-out: IC50
[8] = Homo sapiens, A549, 24 h, read-out: IC50
[9] = Homo sapiens, A549, 48 h, read-out: IC50
[10] = Homo sapiens, A-375, 24 h, read-out: IC50
[11] = Homo sapiens, WI-38, 48 h, read-out: IC50

Row | SMILES | IC50 (WI-38 [1]; wi-38) | IC50 (WI-38 [2]) | IC50 (A-375 [3]; [7]) [µM] | IC50 (A549 [4]; [8]) [µM] | IC50 (A549 [5]; [9]) [µM] | IC50 (A-375 [6]; [10]) [µM] | IC50 (A549 [4]; a549) | IC50 (A549 [5]; a549) | IC50 (A-375 [3]; a-375) | IC50 (A-375 [6]; a-375) | IC50 (WI-38 [1]; [11]) [µM]
1 | COc1cc(C2Oc3cc(-c4cc(=O)c5c(O)cc(O)cc5o4)ccc3OC2c2cc(Cc3ccccc3)on2)ccc1O (stereo unspecified) | Non-Toxic | Non-Toxic | 0.9 | 7 | 3.9 | 4.6 |  |  |  |  | 
2 | CCCC1NOC(=O)/C1=C/C1Oc2ccc(-c3cc(=O)c4c(O)cc(O)cc4o3)cc2OC1c1ccc(O)c(OC)c1 (stereo unspecified) | Non-Toxic | Non-Toxic | 60 |  |  | 92.7 | Not Active | Not Active |  |  | 
3 | COc1cc(C2Oc3cc(-c4cc(=O)c5c(O)cc(O)cc5o4)ccc3OC2c2cc(C(=O)Nc3ccc(C(F)(F)F)cc3)on2)ccc1O (stereo unspecified) | Non-Toxic | Non-Toxic | 0.95 | 3.6 | 0.76 | 4 |  |  |  |  | 
4 | COc1cc(C2Oc3cc(-c4cc(=O)c5c(O)cc(O)cc5o4)ccc3OC2/C=C2/C(=O)ONC2C)ccc1O (stereo unspecified) | Non-Toxic | Non-Toxic |  |  |  |  | Not Active | Not Active | Not Active | Not Active | 
5 | COc1cc(C2Oc3cc(-c4cc(=O)c5c(O)cc(O)cc5o4)ccc3OC2/C=C2/C(=O)ONC2C(F)(F)F)ccc1O (stereo unspecified) |  | Non-Toxic | 0.83 | 2.1 | 16.4 | 2 |  |  |  |  | 95
6 | COc1cc(C2Oc3cc(-c4cc(=O)c5c(O)cc(O)cc5o4)ccc3OC2c2cc(-c3ccc(C)cc3)on2)ccc1O (stereo unspecified) | Non-Toxic | Non-Toxic |  |  | 77.4 |  | Not Active |  | Not Active | Not Active | 
7 | COc1cc(C2Oc3cc(-c4cc(=O)c5c(O)cc(O)cc5o4)ccc3OC2c2noc(C)c2CO)ccc1O (stereo unspecified) | Non-Toxic | Non-Toxic | 46.5 | 68 | 51 | 68.7 |  |  |  |  | 
8 | COc1cc(C2Oc3cc(-c4cc(=O)c5c(O)cc(O)cc5o4)ccc3OC2/C=C2/C(=O)ON(C)C2C)ccc1O (stereo unspecified) |  | Non-Toxic | 2.4 | 4.5 | 3.8 | 3.1 |  |  |  |  | 68
9 | COc1cc(C2Oc3cc(-c4cc(=O)c5c(O)cc(O)cc5o4)ccc3OC2c2cc(C(=O)NS(=O)(=O)c3ccc(Cl)cc3)on2)ccc1O (stereo unspecified) |  | Non-Toxic | 4.2 | 8.7 | 6.6 | 6.2 |  |  |  |  | 54.6
10 | COc1cc(C2Oc3cc(-c4cc(=O)c5c(O)cc(O)cc5o4)ccc3OC2/C=C2/C(=O)ONC2c2ccc(F)cc2)ccc1O (stereo unspecified) | Non-Toxic | Non-Toxic | 7.9 | 1.4 | 7.5 | 13.7 |  |  |  |  | 
11 | COc1cc(C2Oc3cc(-c4cc(=O)c5c(O)cc(O)cc5o4)ccc3OC2c2cc(C(C)(C)O)on2)ccc1O (stereo unspecified) | Non-Toxic | Non-Toxic | 0.65 | 4.8 | 2.9 | 1.43 |  |  |  |  | 
